From ChEMBL document CHEMBL4411297, “Discovery, synthesis and anti-atherosclerotic activities of a novel selective sphingomyelin synthase 2 inhibitor” (Eur J Med Chem, 2019)
pIC50: −log10 of the molar value.

How the values were obtained:
[1] = tested on: Mus musculus; assay: Anti-atherosclerotic activity in apoE knockout mouse fed with western-type diet assessed as reduction in macrophage content at 40 mg/kg/day, ig for 7 weeks by immunostaining assay relative to control; format: functional; parameters: scale not given: the % may be the effect or the level left
Summary of the method: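 ApoE KO mice on Western-type diet, dosed by gavage at 12.5 or 40 mg/kg/day for 7 weeks. Aortic root sections 4 µm thick immunostained with MOMA-2: primary antibody 1 h at room temperature, biotinylated secondary, HRP-streptavidin, DAB, hematoxylin counterstain. Stained area quantified and expressed relative to vehicle.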

[2] = tested on: Mus musculus; assay: Anti-atherosclerotic activity in apoE knockout mouse fed with western-type diet assessed as reduction in lesions in whole aorta at 40 mg/kg/day, ig for 7 weeks by oil-red O staining-based assay relative to control; format: functional; parameters: scale not given: the % may be the effect or the level left
Summary of the method: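 ApoE KO mice fed Western-type diet, then given 12.5 or 40 mg/kg/day by gavage in 30% PEG-400/10% DMSO/0.9% NaCl for 7 weeks. Aortic root: H&E-stained 4 µm sections, mean lesion area from 6 sections per animal. Whole aorta: en face Oil Red O staining, percentage of area stained. Compared with vehicle, n = 10.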

[3] = tested on: Mus musculus; assay: Anti-atherosclerotic activity in apoE knockout mouse fed with western-type diet assessed as reduction in plasma SM level at 12.5 mg/kg/day, ig for 7 weeks relative to control; format: functional; parameters: scale not given: the % may be the effect or the level left
Summary of the method: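 ApoE KO mice on Western-type diet, dosed by gavage at 12.5 or 40 mg/kg/day for 7 weeks, n = 10. Blood collected at 20 weeks of age. Plasma SM measured by a previously reported method. ALT and AST read on an automated biochemical analyzer.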

[4] = molecular target: T1, Phosphatidylcholine:ceramide cholinephosphotransferase 2 (Homo sapiens, UniProt Q8NHU3); assay: (§1) Inhibition of purified SMS2 (unknown origin) using C6-NBD-Ceramide and DMPC as substrates preincubated for 5 mins followed by substrate addition and measured after 30 mins by TLC or HPLC method
T1 sequence (Q8NHU3 whole entry): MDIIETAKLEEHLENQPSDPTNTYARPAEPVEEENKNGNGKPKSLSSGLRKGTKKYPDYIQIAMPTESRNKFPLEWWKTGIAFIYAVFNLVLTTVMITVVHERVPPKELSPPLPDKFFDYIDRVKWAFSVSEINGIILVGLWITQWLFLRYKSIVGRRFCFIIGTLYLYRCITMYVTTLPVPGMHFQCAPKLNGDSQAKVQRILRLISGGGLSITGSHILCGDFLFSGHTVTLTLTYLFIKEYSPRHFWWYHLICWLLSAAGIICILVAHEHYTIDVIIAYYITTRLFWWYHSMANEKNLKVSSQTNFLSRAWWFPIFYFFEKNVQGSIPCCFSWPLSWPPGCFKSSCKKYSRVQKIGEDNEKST
Summary of the method: (§2)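 Purified SMS1 or SMS2 in DDM detergent buffer; inhibitor in DMSO pre-incubated 5 min at room temperature, then C6-NBD-ceramide and DMPC added, 30 min at 37 °C; ethanol quench, TLC or HPLC read-out. Activity expressed as percent of no-inhibitor vehicle; IC50 from ten (SMS1) or eight (SMS2) concentrations, mean ± SD, n = 3.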

[5] = molecular target: T2, Phosphatidylcholine:ceramide cholinephosphotransferase 2 (Homo sapiens) (UniProt Q8NHU3); assay: as §1; summary of the method: as §2
T2 sequence (whole entry): T1 sequence (Q8NHU3 whole entry)

[6] = MRT (0 to infinity) in C57BL/6J mouse at 25 mg/kg/day, ig by HPLC-MS/MS analysis; format: ADME, organism-based; conditions: in vivo, po
Summary of the method: (§3)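 Male C57BL/6J mice (6–8 weeks, ~20 g), fasted 12 h, given a single intragastric dose of 25, 50 or 100 mg/kg in 10% DMSO/30% PEG/0.9% NaCl. Retro-orbital blood at 5 min to 8 h; plasma protein-precipitated with methanol plus internal standard, assayed by LC-MS/MS; noncompartmental analysis. Mean ± SD, n = 6.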

[7] = tested on: Mus musculus; assay: Anti-atherosclerotic activity in apoE knockout mouse fed with western-type diet assessed as reduction in CD11b+/Ly6C++/Ly6G+ dendritic cells at 40 mg/kg/day, ig for 7 weeks by flow cytometric analysis relative to control; format: functional; parameters: scale not given: the % may be the effect or the level left
Summary of the method: (§4)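 ApoE KO mice started at 8 weeks old on Western-type diet for 6 weeks. Then dosed by gavage daily with vehicle, 12.5 or 40 mg/kg for 7 weeks with the diet continued, 10 mice per group. Blood single-cell suspensions stained with antibodies in PBS and analysed by flow cytometry. Mean ± SD, n = 5.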

[8] = AUC (0 to 8 hrs) in C57BL/6J mouse at 25 mg/kg/day, ig by HPLC-MS/MS analysis; format: ADME, organism-based; parameters: dose 25 mg/kg/day, time < 8 hr, route intragastric; conditions: in vivo, po
Summary of the method: (§5)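 Male C57BL/6J mice, six to eight weeks old, about 20 g, fasted 12 h with free water. Given a single intragastric dose of 25, 50 or 100 mg/kg in 10% DMSO/30% PEG-100/0.9% NaCl. Blood taken retro-orbitally at 5 min to 8 h. Plasma protein-precipitated with methanol plus internal standard, then HPLC-MS/MS on a C18 column. Noncompartmental analysis, n = 6.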

[9] = Tmax in C57BL/6J mouse at 50 mg/kg/day, ig by HPLC-MS/MS analysis; format: ADME, organism-based; conditions: in vivo, po; summary of the method: as §3
[10] = Half life in C57BL/6J mouse at 25 mg/kg/day, ig by HPLC-MS/MS analysis; format: ADME, organism-based; conditions: in vivo, po; summary of the method: as §5
[11] = Dose normalized AUC (0 to 8 hrs) in C57BL/6J mouse at 100 mg/kg/day, ig by HPLC-MS/MS analysis; format: ADME, organism-based; conditions: in vivo, po; summary of the method: as §5
[12] = tested on: Mus musculus; assay: Effect on plasma AST levels in C57BL/6J mouse at 100 mg/kg/day, ig qd for 7 days measured on day 7; format: ADME, organism-based; conditions: in vivo, po, 168 h
Summary of the method: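 C57BL/6J mice dosed by gavage at 100 mg/kg once daily for 7 days. Plasma SM sampled on days 0, 3 and 7. Plasma ALT and AST measured on day 7 by automated analyzer. Compared with vehicle, n = 10.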

[13] = tested on: Mus musculus; assay: Anti-atherosclerotic activity in apoE knockout mouse fed with western-type diet assessed as reduction in monocyte count at 12.5 mg/kg/day, ig for 7 weeks by flow cytometric analysis relative to control; format: functional; parameters: scale not given: the % may be the effect or the level left; summary of the method: as §4
[14] = AUC (0 to infinity) in C57BL/6J mouse at 100 mg/kg/day, ig by HPLC-MS/MS analysis; format: ADME, organism-based; parameters: dose 100 mg/kg/day, route intragastric, time infinity; conditions: in vivo, po; summary of the method: as §5
[15] = AUC (0 to 8 hrs) in C57BL/6J mouse at 50 mg/kg/day, ig by HPLC-MS/MS analysis; format: ADME, organism-based; parameters: time < 8 hr, dose 50 mg/kg/day, route intragastric; conditions: in vivo, po; summary of the method: as §5
[16] = tested on: Mus musculus; assay: Effect on body weight in apoE knockout mouse fed with western-type diet at 12.5 to 40 mg/kg/day, ig for 7 weeks; format: ADME, organism-based; conditions: in vivo, po, 1176 h
Summary of the method: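 ApoE KO mice on Western-type diet, dosed by gavage daily at 12.5 or 40 mg/kg for 7 weeks. Body weight recorded weekly throughout dosing and compared with vehicle, 10 mice per group.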

[17] = Tmax in C57BL/6J mouse at 25 mg/kg/day, ig by HPLC-MS/MS analysis; format: ADME, organism-based; conditions: in vivo, po; summary of the method: as §3
[18] = MRT (0 to 8 hrs) in C57BL/6J mouse at 25 mg/kg/day, ig by HPLC-MS/MS analysis; format: ADME, organism-based; conditions: in vivo, po; summary of the method: as §3
[19] = tested on: Mus musculus; assay: Anti-atherosclerotic activity in apoE knockout mouse fed with western-type diet assessed as reduction in monocyte count at 40 mg/kg/day, ig for 7 weeks by flow cytometric analysis relative to control; format: functional; parameters: scale not given: the % may be the effect or the level left; summary of the method: as §4

pIC50 [4]: 7.04 | inhibition [5]: Dose-dependent effect | MRT inf [6]: 3.64 h | AUC at 8 h [8]: 1990 ng·h/mL | Tmax [9]: 4.8 min | half-life [10]: 3.22 h | AUC/dose [11]: 0.13 µg·h/mL | AUC(0-inf) [14]: 14500 ng·h/mL | AUC at 8 h [15]: 6260 ng·h/mL | Tmax [17]: 6.6 min | MRT [18]: 1.9 h
SMILES: CCc1ccccc1COc1ccccc1C(=O)Nc1cccnc1
Activity [1]: 55% | Activity [2]: 41% | Activity [3]: 25% | Activity [7]: 43% | Activity [12]: Non-Toxic | Activity [13]: 51% | Activity [16]: Non-Toxic | Activity [19]: 50%
